Source: PubChem (several laboratories)
TAG inh: reduces triacylglycerol accumulation in H9c2 cells | Nile Red lipid (TAG) fluorescence; cells loaded with 200 µM oleic acid | inhibition, % at 12.5 µM | 230,000 tested, 0.66% active;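 active = pattern-corrected inhibition of lipid staining of at least 50% with the nuclear-stain viability signal not falling by more than 50%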;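 also: 0% = DMSO wells and 100% = triacsin C control wells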
Vif imaging: inhibitors of HIV Vif; HEK293T cells, Vif self-association by quenched fluorescence, imaging, 24 h; inhibition, % at 7.49 µM; 340,000 tested, 0.35% active; AID 602346; in the data active = inhibition above about 50%, passing the limit was not always enough; inconclusive = no clear call, values can overlap the other calls; inactive = below about 31%
A1 inh: inhibitors of the anti-apoptotic protein A1, read as caspase activation; MEF A1-2A-BIM cells, Caspase-Glo 3/7 luminescence, 3 h; percent of clofoctol response, vehicle zero; 330,000 tested, 0.066% active; caspase activation, % (test concentration not listed);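 active = over half of replicate activation scores above 10%, or exactly half above 10 with the replicate mean above 10; inconclusive = replicate mean below 10 yet half the replicates above 10; inactive = over half of replicates below 10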
SR-BI uptake up: enhances SR-BI lipid uptake from DiI-HDL | AID 504775 | CHO ldlA[mSR-BI] cells, DiI-HDL uptake fluorescence, 3 h; 100 = double the neutral-control signal | 320,000 tested, 0.096% active | activation, % at 12.5 µM;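 active = mean replicate activation of at least 60% and every replicate at or above 60%; inconclusive = mean or all-replicate condition met, but not both; inactive = mean below 60% and not all replicates reaching 60%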;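 also: 0% = median plate neutral-control signal and 100% = twice that signal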
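Assay system: LDL receptor-deficient CHO ldlA cells overexpressing murine SR-BI / Medium: BSA-supplemented, HEPES-buffered Ham's F12, pH 7.4 / Probe or stimulus: DiI-labelled HDL at 10 µg/mL final / Timing: compound with DiI-HDL co-incubation, 3 h at 37 °C / Technique: bottom-read cell fluorescence after medium removal, ex 550/em 595 nm / Measure: HDL uptake via cellular fluorescence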
SR-BI DiI inh: mouse SR-BI HDL lipid transfer inhibition; Q61009; ldlA[mSR-BI] CHO cells, DiI-HDL uptake fluorescence, 3 h; inhibition, % at 12.5 µM; 320,000 tested, 0.96% active; AID 488896;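 active = mean replicate inhibition of at least 70% and a set share of replicates each scoring 70 or more; inconclusive = meets just one of the two criteria; inactive = fails both criteria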;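 also: 0% = median of neutral control wells and 100% = median of positive control wells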
Target sequence (Q61009 whole entry, looked up): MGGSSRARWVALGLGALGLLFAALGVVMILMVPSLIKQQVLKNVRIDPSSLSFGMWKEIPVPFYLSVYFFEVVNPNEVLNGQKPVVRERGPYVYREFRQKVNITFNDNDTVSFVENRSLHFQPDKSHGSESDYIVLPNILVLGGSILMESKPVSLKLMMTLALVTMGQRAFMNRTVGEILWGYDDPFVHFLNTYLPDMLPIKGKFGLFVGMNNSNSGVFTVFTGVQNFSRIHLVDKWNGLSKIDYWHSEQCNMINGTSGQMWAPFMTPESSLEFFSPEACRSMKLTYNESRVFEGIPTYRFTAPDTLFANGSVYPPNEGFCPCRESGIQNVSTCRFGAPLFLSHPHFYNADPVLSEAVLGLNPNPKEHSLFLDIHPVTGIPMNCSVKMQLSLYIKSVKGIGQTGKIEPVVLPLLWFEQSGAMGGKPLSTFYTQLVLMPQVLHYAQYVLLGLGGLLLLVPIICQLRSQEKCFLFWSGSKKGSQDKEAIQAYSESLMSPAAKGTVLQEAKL
Numbers without * were called inactive; i = inactive; ? = inconclusive; . = not tested or not shown. A selection: hits, their analogues and other compounds. The true share with any hit is near 1.6%.

SMILES	TAG inh	Vif imaging	A1 inh	SR-BI uptake up	SR-BI DiI inh
CC1(C)C2CC=C(/C=N/NC(=S)Nc3cccnc3)C1C2 (configuration not stated)	-2	-3	1	16	-16
COc1ccc(/C(C)=N/NC(=O)c2ccncc2)cc1[N+](=O)[O-]	-9	16	0	1	-1
CCN1/C(=C/C=C/c2sc3ccccc3[n+]2CC)Sc2ccccc21	5	-36	-1	722*	i
O=C(Nc1cccc(S(=O)(=O)NCc2ccco2)c1)c1cc(-c2ccc(F)cc2)nc2ccccc12	.	2	0	-74	74*
CCCCn1c(Oc2ccc(C(=O)OC)cc2)nc2c1c(=O)n(C)c(=O)n2C	.	-3	0	-92	92*
COC(=O)c1cc(NC(=O)c2cccnc2)cc(C(=O)OC)c1	.	-7	-1	-14	14
CC(=O)Oc1cccc(N2C(=O)c3cccc4c([N+](=O)[O-])ccc(c34)C2=O)c1	.	118*	2	24	-24
O=[N+]([O-])c1ccc2nc(-c3ccccc3)n(OCc3ccc(Cl)cc3)c2c1	.	-12	-1	-78	78*
COc1ccc(/C=c2\s/c(=C/C(=O)c3ccc(C)cc3)[nH]c2=O)cc1OC	.	1	0	-74	74*
COc1ccc(NC(=O)/C=C/c2cc(Br)ccc2OC)cc1	15	-11	0	-74	74*
COc1ccc(C(=O)Nc2cc(C)nn2-c2nc3ccccc3[nH]2)c(OC)c1	44	-8	0	-75	75*
CCc1ccc(OC2(C)CCN(Cc3ccccc3OC(F)F)C2)cc1 (configuration not stated)	-30	73*	.	.	.
c1ccc(C[n+]2cccc3c4ccccc4ccc32)cc1	.	53*	1	16	-16
COc1ccccc1CNC(=O)CNC(=O)[C@@H]1Cc2ccccc2CN1	.	10	0	-3	3
O=C(O)COn1c(-c2ccccc2)nc2ccc(Cl)cc21	9	-5	-2	4	-4
COc1ccc(C)cc1NC(=O)NNC(=O)c1cc2ccccc2cc1O	-28	-2	0	-117	117*
Cc1cc(N2C(=O)C(O)=C(C(=O)c3cccs3)C2c2ccc(F)cc2)no1 (configuration not stated)	-9	-8	-1	-2	2
Cc1ccc(-n2[nH]c(C)c(/C=N/NC(=O)c3ccc(O)cc3O)c2=O)cc1	.	-2	-7	-137	137*
COc1cccc(N=Nc2ccc3ccccc3c2O)c1	.	-1	1	-72	72*
N#Cc1cc2c(=O)n3ccccc3nc2n(-c2ccccc2Cl)c1=O	2	154*	0	12	-12
CC(=O)NC(Cc1ccccc1F)C(=O)NC1CCN(C(=O)c2cnccn2)CC1 (configuration not stated)	.	55*	-1	40	-40
CCN(CCCNC(=O)c1cn(CC)c2ccc(S(=O)(=O)N(C)C)cc2c1=O)c1cccc(C)c1	56*	-9	1	.	.
COc1cc2c(cc1NC(=O)c1cccc(F)c1)CCCC2	-5	-3	0	-76	76*
COc1ccc(-c2nnn(Cc3ccccc3)n2)cc1OC	1	-4	-1	-4	4
COc1cc2cc(C(=O)Nc3ccc4c(c3)OCCO4)[nH]c2cc1OC	.	-5	0	-71	?
SMILES	TAG inh	Vif imaging	A1 inh	SR-BI uptake up	SR-BI DiI inh
COc1cc2c(cc1NC(=O)c1ccccc1F)CCCC2	.	-3	-1	-69	69
COc1ccc(NC(=O)c2cccc(NC(=O)c3ccccc3)c2)cc1	.	-1	-2	-43	43
COc1cc(/C=C2/C(=N)N3N=C(CC(=O)N4CCOCC4)SC3=NC2=O)ccc1OCc1ccc(F)cc1	.	-4	0	-35	35
COc1ccccc1NC(=O)Cn1cnc2sc(C(=O)Nc3cc(OC)c(OC)c(OC)c3)c(C)c2c1=O	.	-5	0	-54	54
COc1ccc(/C=C2\SC(=O)N(CCCC(=O)Nc3cc(Cl)ccc3C(=O)O)C2=O)cc1	4	2	0	22	-22
S=C(NC1CC1)N1CCc2ccccc2C1	5	94*	-1	-8	8
Cc1ccc(/C(=N\O)c2oc3c(C)c4oc(=O)cc(C)c4cc3c2C)cc1	-149	-6	0	-15	15
CCCN(CC(=O)Nc1ccccc1C)C(=O)c1ccc(NC2CC2)c([N+](=O)[O-])c1	23	7	0	-13	13
N#CC(Cc1ccccc1OC(F)F)c1nc2ccccc2[nH]1 (configuration not stated)	.	-4	-3	3	-3
C=CCNc1nc(NCCOC)c2sc(-c3ccccc3)cc2n1	5	.	.	.	.
O=C(CCc1ccccc1)Nc1ccccc1	.	55*	-3	18	-18
COc1ccc(C(=O)Nc2ccc(C)c(S(=O)(=O)N3CCCCCC3)c2)cc1	16	-12	0	-81	81*
Cc1ccc(C(=O)NCc2ccco2)cc1[N+](=O)[O-]	1	0	-1	-2	2
C=C(C)C1CC=C(C)/C(=N/NC(=O)CCC(=O)Nc2ccccc2Cl)C1 (configuration not stated)	.	8	0	11	-11
COc1ccccc1CCc1nnc(CCC(=O)NC(C)Cn2nc(C)cc2C)o1 (configuration not stated)	13	0	1	-26	26
NC(=O)Nc1ccc(C(=O)OCC(=O)Nc2cccc(S(=O)(=O)NC3=NCCC3)c2)cc1	10	?	0	-76	76*
CN(C)c1ccc(-c2nc3ccccc3n2C)cc1	.	-5	-8	-31	31
COc1ccc2nc(NC(=O)Cc3cccs3)sc2c1	1	2	-4	-8	8
COCCn1c(=NC(=O)CCS(=O)(=O)c2ccccc2)sc2cc(C(=O)OC)ccc21	5	9	1	-11	11
COc1ccc(C(=O)NC(=S)NNC(=O)c2ccco2)cc1	.	14	0	42	-42
COc1ccc(C2/C=C\CN(S(=O)(=O)/C=C/c3ccccc3)CC(=O)N2Cc2ccc(F)cc2)cc1 (configuration not stated)	9	12	2	-50	50
S=c1nc(Cc2ccccc2)[nH]c2ccccc12	.	68*	-1	11	-11
CCOc1ccc(NC(=O)CN(C)C(=O)C2CCN(C(=O)c3ccc(Cl)cc3)CC2)cc1OCC	-11	2	1	-46	46
Oc1ccc(-c2nccs2)cc1	-1	21	.	73*	-73
COCc1cccc(-c2csc(C(C)(O)c3cccc(F)c3)n2)c1 (configuration not stated)	-3	-9	.	.	.
Cc1ccc(C)c(CN2C(=O)C(C)Oc3ccc(C)cc32)c1 (configuration not stated)	.	1	0	-77	77*
CCOc1ccc(CCNC(=O)CCC(=O)c2cccs2)cc1OCC	17	24	-1	-26	26
COC(=O)c1ccc(NC(=O)c2cc(-c3ccncc3)nc3ccccc23)cc1	16	14	2	-47	47
N#Cc1ccc(-c2cccnc2)nc1SCC(=O)c1ccccc1	18	173*	-1	-29	29
Cc1sc2ncnc(Nc3ccc(N4CCOCC4)cc3)c2c1-c1ccccc1	.	.	-1	-76	76*
